Values after ≈ are worked out from the molar mass of the structure shown. Marks after values point to notes of the source that are not given here. Values belong to the compound of their own block, whether it stands above or below them. Non-standard residues stand in square brackets, D forms with d. Residues, ends and D or L forms follow the SMILES beside them.
What was measured:
[1] = tested on: cytosolic Ca2+ in SC-A1 cells; settings: cited from earlier work
[2] = tested on: reactive oxygen species in NCI-H838 cells; assay: Reactive oxygen species in H2DCF labeled NCI-H838 cells; assay type: cell-based, human
In short: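 NCI-H838 cells were plated at 30,000/well and cultured overnight. They were loaded with 10 µM H2DCF for 1 h and washed 3 times in serum-free SIT medium. Test compound (5 mM or 10 µM) was added 30 min before 10 µM H2O2. Fluorescence (ex 485, […]) was read 0.5 h after stimulus and expressed as relative fluorescence, mean ± S.D. of 8 determinations.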

EGFR [3] = assay: Western blot of EGFR tyrosine phosphorylation in NCI-H838 cells; assay type: cell-based, human; settings: for effect on EGFR transactivation caused by ET-1: NSCLC cells, concentration not given; for effect on EGFR transactivation caused by ET-1 / effect on basal P-EGFR, EGFR: data not shown; for effect on basal P-EGFR, EGFR: inhibitor alone; for effect on increase in EGFR phosphorylation caused by 100 nM ET-1: 10 μM inhibitor, 2 min ET-1
HER2 [4] = assay: Western blot of HER2 tyrosine phosphorylation in NCI-H838 cells; assay type: cell-based, human; settings: for effect on HER2 transactivation caused by ET-1: NSCLC cells, concentration not given; for effect on HER2 transactivation caused by ET-1 / effect on basal P-HER2 or HER2: data not shown; for effect on basal P-HER2 or HER2: inhibitor alone; for effect on increase in HER2 phosphorylation caused by 100 nM ET-1: 10 μM inhibitor, 2 min ET-1
ETAR [5] = target: T1, ETAR (Homo sapiens, UniProt P25101); assay: 125I-ET-1 radioreceptor binding to NCI-H1975 cells
T1 sequence (P25101 21-427): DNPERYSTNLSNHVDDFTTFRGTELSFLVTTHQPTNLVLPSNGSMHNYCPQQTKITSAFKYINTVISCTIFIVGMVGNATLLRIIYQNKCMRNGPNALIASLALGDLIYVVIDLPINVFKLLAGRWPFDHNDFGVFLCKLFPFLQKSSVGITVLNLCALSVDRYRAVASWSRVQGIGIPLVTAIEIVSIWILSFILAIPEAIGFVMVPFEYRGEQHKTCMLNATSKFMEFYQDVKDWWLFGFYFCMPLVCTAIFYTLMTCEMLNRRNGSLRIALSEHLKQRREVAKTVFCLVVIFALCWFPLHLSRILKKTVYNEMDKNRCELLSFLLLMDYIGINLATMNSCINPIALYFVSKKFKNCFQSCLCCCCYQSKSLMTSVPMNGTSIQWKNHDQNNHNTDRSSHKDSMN

A549 cells = assay: MTT proliferation assay, A549 cells; assay type: cell-based; settings: Homo sapiens, A549, 48 h, read-out: IC50, proliferation
NCI-H727 cells = assay: MTT proliferation assay, NCI-H727 cells; assay type: cell-based; settings: Homo sapiens, NCI-H727, 48 h, read-out: IC50, proliferation
ETAR [6] = target: T1, ETAR; assay: 125I-ET-1 radioreceptor binding to NCI-H838 cells
NCI-H838 cells [7] = assay: MTT proliferation assay, NCI-H838 cells; assay type: cell-based; settings: Homo sapiens, NCI-H838, 48 h, read-out: IC50, proliferation
NCI-H838 cells [8] = assay: Clonogenic assay, NCI-H838 cells; assay type: cell-based, human; settings: gefitinib 1 ug/ml; for reduction of colony number: absence of exogenous ET-1, BQ123 1 μM; for Colony number: in the presence of ET-1 10 nM, BQ123/BQ788 1000 nM, 2 weeks
EGFR [9] = assay: Western blot of EGFR tyrosine phosphorylation in NCI-H1975 cells; assay type: cell-based, human; settings: 5 mM
In short: (§1)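 Lysates (Tris pH 7.5, vanadate) were either immunoprecipitated with anti-phosphotyrosine antibody (400 µg protein) or loaded directly (20 µg) and probed with anti-PY1068-EGFR or anti-[…]-HER2. ECL bands were quantified by densitometry as mean % tyrosine phosphorylation.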

HER2 [10] = assay: Western blot of HER2 tyrosine phosphorylation in NCI-H1975 cells; assay type: cell-based, human; settings: 5 mM
In short: as §1

NSCLC patients [11] = settings: plus paclitaxel-carboplatin; cited from earlier work
[12] = tested on: cytosolic Ca2+ in NCI-H1975 cells; assay: Cytosolic Ca2+ in Fura-2AM loaded NCI-H1975 cells; assay type: cell-based, human; settings: for antagonism of the Ca2+ increase caused by 10 nM ET-1: 1000 nM antagonist; for effect on basal cytosolic Ca2+: 1000 nM antagonist alone
In short: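 NCI-H1975 cells were detached with trypsin-EDTA and loaded with Fura-2AM in SIT medium (2.5 × 10^6 cells/ml) at 37°C for 30 min. Cells were spun at 1000 × g for 5 min, resuspended at 2.5 × 10^6/ml and placed in a stirred quartz cuvette at 37°C.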

NSCLC patients [13] = settings: zibotentan or zibotentan plus pemetrexed; cited from earlier work
[14] = addition alone (ET-1 100 nM, H2O2 10 μM, Tiron 5 mM, ZD4054 10 μM), 0.5 hr, None = 100
[15] = with H2O2 10 μM, Tiron or ZD4054 added 0.5 h before, read 0.5 hr after H2O2

SMILES: COC(=O)C1=C(C)NC(C)=C(C(=O)OC)C1c1ccccc1[N+](=O)[O-] [nifedipine]
- effect on the Ca2+ increase caused by ET-1 [1]: reversed

SMILES: OO [H2O2]
- % Fluorescence intensity [2, 14]: 401 ± 37 ^aa %

SMILES: CS(=O)(=O)CCNCc1ccc(-c2ccc3ncnc(Nc4ccc(OCc5cccc(F)c5)c(Cl)c4)c3c2)o1 [Lapatinib, lapatinib]
- effect on EGFR transactivation caused by ET-1 (EGFR [3]): inhibited
- effect on HER2 transactivation caused by ET-1 (HER2 [4]): inhibited
- IC50 (ETAR [5]): > 10000 nM
- IC50 (A549 cells): 2 µg/mL (≈ 3.44 µM)
- IC50 (NCI-H727 cells): 0.5 µg/mL (≈ 0.86 µM)
- IC50 (ETAR [6]): > 10000 nM
- IC50 (NCI-H838 cells [7]): 1 µg/mL (≈ 1.72 µM)

SMILES: COc1cc2ncnc(Nc3ccc(F)c(Cl)c3)c2cc1OCCCN1CCOCC1 [Gefitinib, gefitinib]
- effect on HER2 transactivation caused by 100 nM ET-1 (HER2 [4]; 10 μg/ml): significantly reduced
- reduction of colony number (NCI-H838 cells [8]): 50%
- Colony number (NCI-H838 cells [8]): 32 ± 3 ^aa

SMILES: O=S(=O)(O)c1cc(O)c(O)c(S(=O)(=O)O)c1 [Tiron]
- effect on basal P-EGFR, EGFR (EGFR [3]): no effect
- effect on basal P-HER2 or HER2 (HER2 [4]): no effect
- effect on increase in EGFR tyrosine phosphorylation caused by ET-1 (EGFR [9]): inhibited significantly
- % Fluorescence intensity [2, 14]: 99 ± 7 ^aa^, ^bb %
- % Fluorescence intensity [2, 15]: 171 ± 12 ^bb %
- effect on increase in HER2 tyrosine phosphorylation caused by ET-1 (HER2 [10]): inhibited significantly

SMILES: CCCCN(CCCC)C(=O)CN1C[C@H](c2ccc3c(c2)OCO3)[C@@H](C(=O)O)[C@@H]1c1ccc(OC)cc1 [atrasentan]
- tolerability (NSCLC patients [11]): well tolerated

SMILES: CC(C)C[C@@H]1NC(=O)[C@@H](C(C)C)NC(=O)[C@@H]2CCCN2C(=O)[C@@H](CC(=O)O)NC(=O)[C@@H](Cc2c[nH]c3ccccc23)NC1=O [BQ123] (cyclo(L[dW][dD]P[dV]); ring closure inferred)
- effect on EGFR tyrosine phosphorylation caused by 100 nM ET-1 (EGFR [3]; 0.1 μM antagonist): little effect
- effect on EGFR tyrosine phosphorylation caused by 100 nM ET-1 (EGFR [3]; 1 μM or 10 μM antagonist): significantly reduced
- effect on HER2 tyrosine phosphorylation caused by 100 nM ET-1 (HER2 [4]; 0.1 μM antagonist): little effect
- effect on HER2 tyrosine phosphorylation caused by 100 nM ET-1 (HER2 [4]; 1 μM or 10 μM antagonist): significantly reduced
- IC50 (ETAR [5]): 1.5 ± 0.03 nM
- effect on the Ca2+ increase caused by ET-1 [1]: reversed
- reduction of colony number (NCI-H838 cells [8]): 22%
- Colony number (NCI-H838 cells [8]): 37 ± 2 ^a
- antagonism of the Ca2+ increase caused by 10 nM ET-1 [12]: blocked
- effect on basal cytosolic Ca2+ [12]: did not alter
- IC50 (ETAR [6]): 1 ± 0.2 nM

SMILES: CC(C)(C)n1nc(-c2ccc(Cl)cc2)c2c(N)ncnc21 [PP2]
- effect on increase in EGFR phosphorylation caused by 100 nM ET-1 (EGFR [3]): inhibited significantly
- effect on basal P-EGFR, EGFR (EGFR [3]): no effect
- effect on increase in HER2 phosphorylation caused by 100 nM ET-1 (HER2 [4]): inhibited significantly
- effect on basal P-HER2 or HER2 (HER2 [4]): no effect

SMILES: CNC(=O)[C@H](Cc1c[nH]c2ccccc12)NC(=O)[C@@H](CC(=O)NO)CC(C)C [GM6001]
- effect on increase in EGFR phosphorylation caused by 100 nM ET-1 (EGFR [3]): inhibited significantly
- effect on basal P-EGFR, EGFR (EGFR [3]): no effect
- effect on increase in HER2 phosphorylation caused by 100 nM ET-1 (HER2 [4]): inhibited significantly
- effect on basal P-HER2 or HER2 (HER2 [4]): no effect

SMILES: COc1ccc2c(c1)CC[C@@H]1[C@@H]2CC[C@]2(C)[C@@H](NCCCCCCN3C(=O)C=CC3=O)CC[C@@H]12 [U73122]
- effect on the Ca2+ increase caused by ET-1 [1]: reversed

- IC50 (ETAR [5]): 25 ± 3 nM
- IC50 (ETAR [6]): 20 ± 2 nM
SMILES: CCCC[C@@H](NC(=O)[C@@H](Cc1cn(C(=O)OC)c2ccccc12)NC(=O)[C@H](CC(C)(C)C)NC(=O)N1[C@H](C)CCC[C@@H]1C)C(=O)O [BQ788]
- effect on EGFR transactivation caused by ET-1 (EGFR [3]): little effect
- effect on HER2 transactivation caused by ET-1 (HER2 [4]): little effect
- Colony number (NCI-H838 cells [8]): 46 ± 4
- antagonism of the Ca2+ increase caused by 10 nM ET-1 [12]: did not antagonize
- effect on basal cytosolic Ca2+ [12]: had no effect

SMILES: COc1nc(C)cnc1NS(=O)(=O)c1cccnc1-c1ccc(-c2nnco2)cc1 [ZD4054, zibotentan]
- effect on EGFR transactivation caused by ET-1 (EGFR [3]): inhibited
- effect on HER2 transactivation caused by ET-1 (HER2 [4]): inhibited
- IC50 (A549 cells): 45 µg/mL (≈ 106 µM)
- % Fluorescence intensity [2, 14]: 105 ± 6 ^aa^, ^bb %
- % Fluorescence intensity [2, 15]: 351 ± 22 ^aa %
- overall survival (NSCLC patients [13]): no differences
- IC50 (NCI-H838 cells [7]): 50 µg/mL (≈ 118 µM)

SMILES: CC(=O)N[C@@H](CS)C(=O)O [Nacetylcysteine]
- effect on EGFR transactivation caused by ET-1 (EGFR [3]): inhibited
- effect on HER2 transactivation caused by ET-1 (HER2 [4]): inhibited

From PMC5421360 (Peptides, 2017)
